Test results taken from ChEMBL document CHEMBL2424567, “Hybrid peptides endomorphin-2/DAMGO: design, synthesis and biological evaluation” (Eur J Med Chem, 2013).
The source made the active and inactive calls. Non-standard residues stand in square brackets, D forms with d. Residues, ends and D or L forms follow the SMILES beside them. *: point of attachment. NHCH2CH2OH = OCCN*; Sar = CNCC(=O)O

Experiments:
Mus musculus [1] = assay: Antinociceptive effect in icv dosed CD1 mouse assessed as increase in tail-flick latency period by tail flick test; type: functional
Outline: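 Male CD-1 mice (25–30 g) given i.c.v. injection under light isoflurane (2 mm caudal/2 mm lateral of bregma, 3 mm deep, 5 µL), various doses. Radiant infrared heat focused 3–4 cm from tail tip; withdrawal latency with 15 s cut-off. Baseline is the mean of three readings 15 min apart; readings at 5–30 min. Result as %MPE; AD50 with 95% confidence limits by graded dose–response.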

Mus musculus [2] = assay: Analgesic activity in icv dosed CD1 mouse assessed as inhibition of heat-induced jumping behaviour after 5 to 30 mins by hot plate method; type: functional
Outline: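 Male CD-1 mice (25–30 g), lightly isoflurane-anaesthetised, injected i.c.v. 2 mm caudal and 2 mm lateral of bregma, 3 mm depth, 5 µL; various doses. Plate held at 55.0 ± 0.1 °C; latency to paw licking or jumping, 60 s cut-off. Baseline is the mean of three readings 15 min apart; readings at 5, 10, 15, 20 and 30 min. Result as %MPE; AD50 with 95% confidence limits by graded dose–response.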

[3] = target: Delta-type opioid receptor (Rattus norvegicus, UniProt P33533); assay: Displacement of [3H]Ile5,6deltorphin-2 from delta opioid receptor in Wistar rat brain membranes by liquid scintillation counting; type: cell membranes, Membrane
Sequence of Delta-type opioid receptor (P33533 whole entry): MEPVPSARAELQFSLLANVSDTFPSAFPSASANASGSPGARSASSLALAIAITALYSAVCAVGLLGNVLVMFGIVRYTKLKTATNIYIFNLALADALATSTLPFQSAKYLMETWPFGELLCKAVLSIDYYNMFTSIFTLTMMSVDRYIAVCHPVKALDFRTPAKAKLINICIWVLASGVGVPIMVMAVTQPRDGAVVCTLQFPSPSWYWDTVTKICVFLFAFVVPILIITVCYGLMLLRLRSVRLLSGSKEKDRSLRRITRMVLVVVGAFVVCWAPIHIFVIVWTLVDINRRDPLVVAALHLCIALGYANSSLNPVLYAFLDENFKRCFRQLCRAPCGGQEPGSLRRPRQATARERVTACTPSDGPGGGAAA

Mu-type opioid receptor = Mu-type opioid receptor (Rattus norvegicus, UniProt P33535); assay: Displacement of [3H]DAMGO from mu opioid receptor in Wistar rat brain membranes by liquid scintillation counting; type: cell membranes, Membrane
Sequence of Mu-type opioid receptor (P33535 whole entry): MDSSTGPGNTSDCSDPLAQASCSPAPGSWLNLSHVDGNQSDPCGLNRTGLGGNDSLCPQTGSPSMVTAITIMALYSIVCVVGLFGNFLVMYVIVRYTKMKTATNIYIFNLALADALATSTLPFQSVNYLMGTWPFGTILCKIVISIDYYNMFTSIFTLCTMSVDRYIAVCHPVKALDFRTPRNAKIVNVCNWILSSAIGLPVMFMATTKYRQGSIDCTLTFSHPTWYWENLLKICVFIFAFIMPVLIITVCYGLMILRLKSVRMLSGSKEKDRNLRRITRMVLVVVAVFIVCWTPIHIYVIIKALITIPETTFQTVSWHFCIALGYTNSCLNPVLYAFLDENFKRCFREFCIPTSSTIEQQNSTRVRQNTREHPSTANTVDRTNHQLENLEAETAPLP

Rattus norvegicus = species on record: Rattus norvegicus; assay: Selectivity ratio of Ki for delta opioid receptor in Wistar rat brain membranes to Ki for mu opioid receptor in Wistar rat brain membranes; type: cell membranes; details: Membrane
Outline: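 Washed Wistar rat brain membranes (0.2–0.4 mg/ml protein) incubated 30 min at 25 °C in 50 mM Tris-HCl pH 7.4 with BSA, captopril, bestatin and phosphoramidon (1 µM each). Radioligands were [3H]DAMGO (0.9–1.2 nM, μ) or [3H]Ile5,6-deltorphin-2 (0.8–1.3 nM, δ); competitor at 10^-11–10^-5 M; nonspecific binding with 10 µM naloxone. Filtration and scintillation counting; Ki by Cheng–Prusoff; δ/μ Ki ratio.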

[4] = Half life in human plasma at 100 ug/mL; type: ADME, cell-free
Outline: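 Thawed human plasma spiked with compound in DMSO to 100 µg/mL final, incubated at 37 °C. Samples taken at set times were quenched with 5% ZnSO4/MeOH/ACN (5:3:2), centrifuged, and the supernatant analysed by reversed-phase HPLC-UV (275 or 254 nm). Calibration range 10–100 µg/mL. Three independent experiments.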

SMILES: CN(CC(=O)N[C@@H](Cc1ccccc1)C(=O)NCCO)C(=O)[C@@H]1CCCN1C(=O)[C@@H](N)Cc1ccc(O)cc1 (H-YP[Sar]F-NHCH2CH2OH)
- AD50 (Mus musculus [1]): inactive
- AD50 (Mus musculus [2]): inactive
- Ki [3]: > 10 µM
- Ki (Mu-type opioid receptor): > 10000 nM

SMILES: CN(C(=O)[C@H](Cc1ccccc1)NC(=O)[C@@H]1CCCN1C(=O)[C@@H](N)Cc1ccc(O)cc1)[C@@H](Cc1ccccc1)C(=O)NCCO.O=C(O)C(F)(F)F
- AD50 (Mus musculus [1]): 5.56 nmol
- AD50 (Mus musculus [2]): 9.44 nmol
- Ratio Ki (Rattus norvegicus): 17.2
- Ki [3]: 3.86 µM
- Ki (Mu-type opioid receptor): 224 nM

SMILES: CN(C(=O)[C@H](Cc1ccccc1)N(C)C(=O)[C@@H]1CCCN1C(=O)[C@@H](N)Cc1ccc(O)cc1)[C@@H](Cc1ccccc1)C(=O)NCCO.O=C(O)C(F)(F)F
- half-life at 100 ug/mL [4]: 40 min
- AD50 (Mus musculus [1]): 2.65 nmol
- AD50 (Mus musculus [2]): 3.77 nmol
- Ratio Ki (Rattus norvegicus): 188
- Ki [3]: 6.4 µM
- Ki (Mu-type opioid receptor): 34 nM

SMILES: C[C@@H](NC(=O)[C@@H](N)Cc1ccc(O)cc1)C(=O)NCC(=O)N(C)[C@@H](Cc1ccccc1)C(=O)NCCO [DAMGO]
- Ki [3]: > 10 µM

SMILES: CC[C@H](C)[C@H](NC(=O)[C@H](CCC(=O)O)NC(=O)[C@H](Cc1ccccc1)NC(=O)[C@H](C)NC(=O)[C@@H](N)Cc1ccc(O)cc1)C(=O)N[C@H](C(=O)NCC(N)=O)[C@@H](C)CC
- Ki (Mu-type opioid receptor): > 10000 nM

SMILES: CN(C(=O)[C@@H]1CCCN1C(=O)[C@@H](N)Cc1ccc(O)cc1)[C@@H](Cc1ccccc1)C(=O)N[C@@H](Cc1ccccc1)C(=O)NCCO.O=C(O)C(F)(F)F
- AD50 (Mus musculus [1]): 3.03 nmol
- AD50 (Mus musculus [2]): 9.6 nmol
- Ki [3]: > 10 µM
- Ki (Mu-type opioid receptor): 155 nM

SMILES: NC(=O)[C@H](Cc1ccccc1)NC(=O)[C@H](Cc1ccccc1)NC(=O)[C@@H]1CCCN1C(=O)[C@@H](N)Cc1ccc(O)cc1 [ENDOMORPHIN 2]
- AD50 (Mus musculus [1]): 1.49 nmol
- AD50 (Mus musculus [2]): 2.29 nmol

SMILES: N[C@@H](Cc1ccc(O)cc1)C(=O)N1CCC[C@H]1C(=O)N[C@@H](Cc1ccccc1)C(=O)N[C@@H](Cc1ccccc1)C(=O)NCCO.O=C(O)C(F)(F)F
- AD50 (Mus musculus [1]): 3.44 nmol
- AD50 (Mus musculus [2]): 6.66 nmol
- Ratio Ki (Rattus norvegicus): 8.9
- Ki [3]: 0.799 µM
- Ki (Mu-type opioid receptor): 90 nM
